Screens from PubChem.
Shown are actives, neighbours in structure and some others; about 2% of the full set was active somewhere.
SR-BI DiI-HDL act = activators of SR-BI mediated HDL lipid uptake; CHO ldlA[mSR-BI] cells, DiI-HDL uptake fluorescence, 3 h; 100 = double the neutral-control signal; activation, % at 12.5 µM; 320,000 tested, 0.096% active; AID 504775;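 active = mean replicate activation of at least 60% and every replicate at or above 60%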;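 note: 0% = median plate neutral-control signal and 100% = twice that signal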
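System: CHO ldlA[mSR-BI] cells / Medium: HEPES-buffered (25 mM, pH 7.4) F12 plus 0.5% BSA / Probe or stimulus: labelled HDL, 10 µg/mL / Doses: single compound concentration, delivered by pin transfer / Schedule: 3 h, 37 °C / Measured by: DiI fluorescence, bottom read / Measure: cell-associated DiI fluorescence as measure of HDL uptake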
dFosB act = mouse delta FosB homodimer activation. P13346. purified delta FosB, TAMRA-CDK5 oligo fluorescence polarization; percent of positive-control signal above neutral wells. activation, % at 25 µM. 340,000 tested, 0.99% active. AID 493131;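 active = mean activation above about 17%, with every replicate also reaching it, limit read from the data, passing the limit was not always enough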
CDK5 p35 inh = CDK5/p35 (human) kinase inhibition; Q00535+Q15078; inhibition, % at 10 µM; Recombinant CDK5/p35, ADP-Glo luminescence, 60 min; 330,000 tested, 0.01% active; AID 488839;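 active = highest replicate inhibition of at least 50% and at least 75% of replicates reaching 50%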;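 note: plate controls were DMSO neutral control for no effect and GW8510 at 10 µM for full effect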
Target sequence (Q00535 whole entry, looked up): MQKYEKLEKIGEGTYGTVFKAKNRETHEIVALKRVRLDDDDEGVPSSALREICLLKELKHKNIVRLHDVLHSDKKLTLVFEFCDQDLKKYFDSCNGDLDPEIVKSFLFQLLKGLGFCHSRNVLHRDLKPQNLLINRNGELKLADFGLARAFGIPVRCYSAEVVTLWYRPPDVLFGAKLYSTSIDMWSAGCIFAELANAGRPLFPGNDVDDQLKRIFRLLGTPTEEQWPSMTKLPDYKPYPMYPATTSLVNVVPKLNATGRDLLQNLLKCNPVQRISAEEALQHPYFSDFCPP
Target sequence (Q15078 whole entry, looked up): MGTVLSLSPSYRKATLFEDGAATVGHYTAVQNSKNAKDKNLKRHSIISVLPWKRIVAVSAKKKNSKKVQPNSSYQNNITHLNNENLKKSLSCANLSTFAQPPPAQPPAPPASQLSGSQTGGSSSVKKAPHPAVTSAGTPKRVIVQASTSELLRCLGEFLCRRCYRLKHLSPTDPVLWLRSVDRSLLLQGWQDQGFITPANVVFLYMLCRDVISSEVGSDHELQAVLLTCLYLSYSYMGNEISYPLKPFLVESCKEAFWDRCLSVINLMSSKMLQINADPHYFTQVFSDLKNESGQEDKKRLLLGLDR
SR-BI DiI inh = inhibitors of mouse SR-BI mediated HDL lipid uptake | Q61009 | ldlA[mSR-BI] CHO cells, DiI-HDL uptake fluorescence, 3 h | inhibition, % at 12.5 µM | 320,000 tested, 0.96% active | AID 488896;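 active = mean replicate inhibition of at least 70% and a set share of replicates each scoring 70 or more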;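 note: 0% = median of neutral control wells and 100% = median of positive control wells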
Starred values were filed as active, the others as inactive; i = inactive; ? = inconclusive; / = no result given.

SMILES	SR-BI DiI-HDL act	dFosB act	CDK5 p35 inh	SR-BI DiI inh
O=C(CCNC(=O)c1ccccc1Cl)NCC(c1ccc(F)cc1)N1CCOCC1 (stereo not drawn)	20	-9	-3	-20
C=CCc1ccccc1OCC(O)CN1CCN(CCN2C(=O)c3cccc4cccc(c34)C2=O)CC1 (stereo not drawn)	-31	47*	1	31
O=C(NCCN1CCCCC1)Nc1ccc(F)cc1F	10	1	-2	-10
CN(C)S(=O)(=O)c1ccc(C(=O)OCC2COC(C)(C)O2)cc1 (stereo not drawn)	/	0	-1	/
O=C(Nc1nc2ccc(Cl)cc2s1)c1ccc(N2CCCCC2)c([N+](=O)[O-])c1	-79	?	3	79*
Cc1cc(NC(=O)c2ccc(Cl)cc2)ccc1NC(=O)c1ccccc1Cl	-54	0	2	54
CC1CCCN(C(=O)CSc2nnc3ccccn23)C1 (stereo not drawn)	16	-6	0	-16
COc1ccc(/C=C/C(=O)Nc2cc(C(F)(F)F)ccc2Cl)cc1OC	-68	-8	-2	68
CC(=O)c1c(C)[nH]c(C(=O)OCc2ccc(F)cc2Cl)c1C	-44	1	-2	44
COC(=O)[C@@H](NCc1ccc(OC)c(B(O)O)c1)C(C)C	-4	2	0	4
Cc1ccc(NC(=O)c2cc(C)nc3ccccc23)cc1	-18	-3	-2	18
O=C(Cn1cnc2c(NCc3ccccc3)ncnc21)NCc1nc2ccccc2[nH]1	-15	-6	0	15
COc1ccc(NC(=O)c2ccc3[nH]c(C)c(C)c3c2)c(OC)c1	-109	-5	1	109*
O=C1CN(S(=O)(=O)c2cccc(Cl)c2Cl)c2ccccc2N1	/	-5	-5	/
O=C(Nc1ccccc1)N1CCC(C(=O)N2CCN(c3ccccc3F)CC2)CC1	-80	-3	-2	80*
COc1ccc(-c2cc(C(F)(F)F)n3nc(C(=O)NCCN4CCOCC4)cc3n2)cc1	-77	-21	1	77*
CCOc1ccc(CNC(=O)c2ccc(NC(=O)C3=CSCCO3)cc2)cc1	-24	0	0	24
CC(OC(=O)/C=C/c1cccc(Cl)c1)C(=O)NC1CCCCC1C (stereo not drawn)	/	-4	0	/
O=C(/C=C/c1cc[n+](CC(=O)c2ccc3cccc4c3c2CC4)cc1)c1ccc2cccc3c2c1CC3	/	147*	1	/
Cc1cc(NC(=O)c2c(F)cccc2F)n(-c2nc3ccccc3[nH]2)n1	-66	-33	2	66
COc1cc(NCCCCCCN)c2ncccc2c1OC	1	18*	0	-1
COc1ccc(C(=O)N/N=C(/C)c2cccc(NC(=O)c3ccncc3)c2)cc1OC	-15	-12	2	15
COc1ccc(-c2nc3ccc(C(=O)NCC(OC)OC)cc3nc2-c2ccc(OC)cc2)cc1	-51	-27	1	51
CCCN(CCC)C(=O)c1ccc2c(=O)n(Cc3ccco3)c(=S)[nH]c2c1	-13	-9	0	13
Cc1cc(N2CCN(Cc3ccccc3)CC2)n2nc(C)c(-c3ccccc3)c2n1	-21	4	0	21
SMILES	SR-BI DiI-HDL act	dFosB act	CDK5 p35 inh	SR-BI DiI inh
O=c1c2cc3c(cc2[nH]c(=S)n1C1CCN(Cc2ccccc2)CC1)OCO3	22	-1	2	-22
COc1ccc(CCN=Cc2c(C)[nH]n(-c3ccc([N+](=O)[O-])cc3)c2=O)cc1OC	8	-2	0	-8
CN1C(=CC=C2C=C(I)C(=O)C(I)=C2)C(C)(C)c2ccccc21	53	175*	-1	-53
Cc1cc(C)c2ccc(=O)n(CC(=O)N/N=C/c3ccccc3Cl)c2n1	-9	-11	1	9
Cc1cc(NC(=O)c2ccc3nc(-c4ccccc4)c(-c4ccccc4)nc3c2)no1	-80	-3	-2	80*
O=c1c2c3nc4ccccc4nc3n(/N=C/c3ccco3)c2ncn1CCC1=CCCCC1	67*	-1	-3	-67
CC(/C=C/c1ccc2c(c1)OCO2)=N/NC(=O)c1ccncc1	-6	-9	2	6
Cc1nc(NC2=NCN(Cc3cccnc3)CN2)nc2ccccc12	2	6	-3	-2
COc1ccc(/C=C/C(O)=C(\C#N)c2nnc(N3CCOCC3)n2-c2ccccc2)cc1OC	-75	-9	1	75*
COc1cc(N/N=C(\C)c2ccc(N)cc2)nc(-c2ccccc2)n1	-79	-11	-1	79*
Cc1ccc(-c2[nH]nc(N)c2N=Nc2cccc(Cl)c2C)cc1	-84	-1	2	84*
Cn1nc(CC(=O)Nc2ccc(N3CCN(C(=O)OC(C)(C)C)CC3)cc2)c2ccccc2c1=O	12	21*	0	-12
CCOc1cccc(CNn2cnnc2)c1OCc1ccccc1Cl	-35	8	3	35
CC(C)C(=O)N1CCN(c2ccccc2NC(=S)NC(=O)c2ccco2)CC1	-81	-4	2	81*
COc1ccc(C(=O)c2ccc(N3CCOCC3)c([N+](=O)[O-])c2)cc1	-80	-1	0	80*
COc1ccc2c(c1)CCc1sc(NC(=O)c3ccc(C)cc3)nc1-2	-15	-3	0	15
CSc1ccccc1C(=O)Nc1cc2c(cc1C(=O)O)OCCCO2	/	-5	-1	/
Nc1ccc(Cc2ccc(N)c(O)c2)cc1O	-14	44*	-1	14
CC1CCc2sc(C(=O)NN=C3CCC(c4ccccc4)CC3)cc2C1 (stereo not drawn)	0	-8	0	0
O=C(N/N=C/c1sc(N2CCOCC2)nc1-c1ccccc1)c1cccc(S(=O)(=O)N2CCCC2)c1	-97	-12	0	97*
O=C1c2c(O)cccc2Cc2cccc(O)c21	18	26*	2	-18
CN(CC(=O)Nc1ccccc1Br)C(=O)CN1CCN(Cc2cccc(Cl)c2)CC1	-16	-10	-2	16
Cn1c(C(=O)N2CCCC2)cc2c(=O)n(C)c3ccccc3c21	-2	-8	3	2
COc1ccc(C(=O)Nc2cccc(NC(=O)c3ccc(OC)c(OC)c3)n2)cc1OC	-81	-28	0	81*
COc1cccc(Nc2nc(-c3cccs3)nc3ccccc23)c1	-69	4	0	69
SMILES	SR-BI DiI-HDL act	dFosB act	CDK5 p35 inh	SR-BI DiI inh
CCCn1c(=S)[nH]c2cc(OC)c(OC)cc2c1=O	-39	-2	2	39
COc1ccc(CNC(=O)C(=O)c2cn(CC(=O)N3CCCC3)c3ccccc23)cc1	-46	-8	-2	46
Cc1cc(Nc2ccc(Br)cc2)nc(-c2ccccc2O)n1	-75	13	0	75*
c1ccc(-c2nnc(-c3ccccc3)c(-c3c[nH]c4ccccc34)n2)cc1	-76	-4	0	76*
COc1ccc(OCc2cc(C(=O)N3CCOCC3)no2)c(Cl)c1	17	-5	0	-17
CC1CCN(C(=O)c2ccccc2SCC(=O)NCC2CCCCC2)CC1	588*	-7	0	i
